The subject of one series is PDE8. The series is described as follows: PDE enzyme assay. Format: biochemical. As to conditions: selectivity ratio IC50 PDE8 / IC50 PDE5.
A further series deals with PDE2 (Homo sapiens, UniProt O00408). Kind of series: PDE enzyme assay. Format: biochemical. The settings on record: selectivity ratio IC50 PDE2 / IC50 PDE5.
A further series addresses PDE5 (Homo sapiens, UniProt O76074). The series is described as follows: PDE enzyme assay. The settings on record: ratio IC50 PDE5 / IC50 PDE5. Type of series: biochemical.
A further series concerns the target PDE4. Kind of series: PDE enzyme assay. Format: biochemical. The settings on record: for IC50: read-out: PDE4 IC50, Data obtained by BPS Bioscience; for PDEX/PDE5 (PDE4): selectivity ratio IC50 PDE4 / IC50 PDE5. The method, boiled down:
(§1)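 Each PDE was incubated at room temperature for 60 min in PDE assay buffer with 100 nM FAM-cGMP or FAM-cAMP substrate, 0.125 ng enzyme and test compound. A 1:100 binding-agent solution was then added for 60 min at room temperature.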

The next series deals with PDE7. Kind of series: PDE enzyme assay. Type of series: biochemical. The settings on record: for IC50: read-out: PDE7 IC50, Data obtained by BPS Bioscience; for PDEX/PDE5 (PDE7): selectivity ratio IC50 PDE7 / IC50 PDE5. The method, boiled down: as §1
The target in another series is PDE11 (Homo sapiens, UniProt Q9HCR9). Kind of series: PDE enzyme assay. Type of series: biochemical. The settings on record: selectivity ratio IC50 PDE11 / IC50 PDE5.
Chain of PDE11 (Q9HCR9 whole entry): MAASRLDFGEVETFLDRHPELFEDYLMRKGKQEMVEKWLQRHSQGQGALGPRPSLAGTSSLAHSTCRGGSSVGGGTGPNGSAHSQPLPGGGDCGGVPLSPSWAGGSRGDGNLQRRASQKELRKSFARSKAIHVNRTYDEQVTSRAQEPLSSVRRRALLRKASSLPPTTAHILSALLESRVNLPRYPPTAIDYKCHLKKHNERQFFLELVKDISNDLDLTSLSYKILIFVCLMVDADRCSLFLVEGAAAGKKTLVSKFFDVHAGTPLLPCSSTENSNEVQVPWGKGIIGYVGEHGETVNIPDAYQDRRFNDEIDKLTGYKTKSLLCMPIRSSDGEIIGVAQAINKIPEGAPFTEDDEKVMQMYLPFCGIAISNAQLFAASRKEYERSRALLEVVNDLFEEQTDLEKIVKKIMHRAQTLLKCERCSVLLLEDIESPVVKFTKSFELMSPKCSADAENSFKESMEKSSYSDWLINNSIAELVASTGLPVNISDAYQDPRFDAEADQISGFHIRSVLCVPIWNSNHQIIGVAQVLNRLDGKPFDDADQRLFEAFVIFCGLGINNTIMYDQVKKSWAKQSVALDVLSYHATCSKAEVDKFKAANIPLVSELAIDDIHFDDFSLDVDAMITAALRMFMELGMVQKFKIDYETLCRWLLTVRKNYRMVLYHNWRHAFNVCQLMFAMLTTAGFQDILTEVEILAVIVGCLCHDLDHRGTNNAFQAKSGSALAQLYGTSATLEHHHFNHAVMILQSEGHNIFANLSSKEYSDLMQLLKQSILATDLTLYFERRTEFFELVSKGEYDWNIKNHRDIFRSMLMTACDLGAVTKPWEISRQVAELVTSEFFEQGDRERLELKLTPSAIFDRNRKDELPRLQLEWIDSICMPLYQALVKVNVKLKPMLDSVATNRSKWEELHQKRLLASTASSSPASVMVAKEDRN
The target of another series is PDE9 (Homo sapiens, UniProt O76083). Kind of series: PDE enzyme assay. Format: biochemical. The settings on record: selectivity ratio IC50 PDE9 / IC50 PDE5.
Chain of PDE9 (O76083 whole entry): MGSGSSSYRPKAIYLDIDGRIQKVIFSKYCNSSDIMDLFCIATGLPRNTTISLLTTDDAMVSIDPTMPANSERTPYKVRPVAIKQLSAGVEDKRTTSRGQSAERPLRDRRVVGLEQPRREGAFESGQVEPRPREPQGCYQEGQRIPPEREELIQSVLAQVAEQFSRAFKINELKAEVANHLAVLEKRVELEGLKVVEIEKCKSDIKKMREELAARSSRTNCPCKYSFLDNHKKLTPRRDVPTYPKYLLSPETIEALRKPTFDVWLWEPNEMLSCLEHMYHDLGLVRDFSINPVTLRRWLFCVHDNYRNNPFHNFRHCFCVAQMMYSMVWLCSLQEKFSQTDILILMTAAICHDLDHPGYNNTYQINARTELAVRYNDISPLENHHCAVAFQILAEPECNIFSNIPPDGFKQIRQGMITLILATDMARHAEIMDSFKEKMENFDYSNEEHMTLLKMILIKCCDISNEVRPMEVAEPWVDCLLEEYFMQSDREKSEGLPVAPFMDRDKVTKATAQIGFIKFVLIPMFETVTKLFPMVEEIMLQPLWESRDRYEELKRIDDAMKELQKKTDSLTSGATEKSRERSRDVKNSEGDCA
The next series has as its system APP/PS1 mice. The series is described as follows: 2-day radial arm water maze. Format: in vivo, APP/PS1 mouse. The settings on record: 3 mg/kg, i.p., for 3 weeks; 3–4 month old APP/PS1 mice; vehicle ~3 errors.
The target of the next series is PDE3. The series is described as follows: PDE enzyme assay. Type of series: biochemical. As to conditions: for IC50: read-out: PDE3 IC50, Data obtained by BPS Bioscience; for PDEX/PDE5 (PDE3): selectivity ratio IC50 PDE3 / IC50 PDE5. An outline of the steps: as §1
Series [1] concerns LTP in slices from APP/PS1 mice. The series is described as follows: LTP in hippocampal slices from APP/PS1 mice. On the set-up: species or system APP/PS1 mouse. The settings on record: 50 nM through bath solution for 10 min prior to θ-burst.
The nature of series [2]: Pharmacokinetics in mouse brain tissue and plasma. Format: in vivo, male BALB/c mice. The method, boiled down: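 Test compound was dosed at 50 mg/kg p.o. in 0.05% aqueous methylcellulose. Plasma (retro-orbital blood, heparin) and brain were taken at 0, 0.25, 0.5, 1, 2 and 4 h, with 3 mice per time point. Brain was rinsed in cold saline and homogenised in methanol. LC/MS/MS used an internal standard and 1/x2-weighted linear regression. Penetration was expressed as brain/plasma Cmax and AUC ratios.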

For another series, the target named is PDE1. Kind of series: PDE enzyme assay. As to conditions: for IC50: read-out: PDE1 IC50, Data obtained by BPS Bioscience; for PDEX/PDE5 (PDE1): selectivity ratio IC50 PDE1 / IC50 PDE5. Type of series: biochemical. An outline of the steps: as §1
The target of another series is PDE10 (Homo sapiens, UniProt Q9Y233). Kind of series: PDE enzyme assay. The settings on record: selectivity ratio IC50 PDE10 / IC50 PDE5. Type of series: biochemical.
Chain of PDE10 (Q9Y233 whole entry): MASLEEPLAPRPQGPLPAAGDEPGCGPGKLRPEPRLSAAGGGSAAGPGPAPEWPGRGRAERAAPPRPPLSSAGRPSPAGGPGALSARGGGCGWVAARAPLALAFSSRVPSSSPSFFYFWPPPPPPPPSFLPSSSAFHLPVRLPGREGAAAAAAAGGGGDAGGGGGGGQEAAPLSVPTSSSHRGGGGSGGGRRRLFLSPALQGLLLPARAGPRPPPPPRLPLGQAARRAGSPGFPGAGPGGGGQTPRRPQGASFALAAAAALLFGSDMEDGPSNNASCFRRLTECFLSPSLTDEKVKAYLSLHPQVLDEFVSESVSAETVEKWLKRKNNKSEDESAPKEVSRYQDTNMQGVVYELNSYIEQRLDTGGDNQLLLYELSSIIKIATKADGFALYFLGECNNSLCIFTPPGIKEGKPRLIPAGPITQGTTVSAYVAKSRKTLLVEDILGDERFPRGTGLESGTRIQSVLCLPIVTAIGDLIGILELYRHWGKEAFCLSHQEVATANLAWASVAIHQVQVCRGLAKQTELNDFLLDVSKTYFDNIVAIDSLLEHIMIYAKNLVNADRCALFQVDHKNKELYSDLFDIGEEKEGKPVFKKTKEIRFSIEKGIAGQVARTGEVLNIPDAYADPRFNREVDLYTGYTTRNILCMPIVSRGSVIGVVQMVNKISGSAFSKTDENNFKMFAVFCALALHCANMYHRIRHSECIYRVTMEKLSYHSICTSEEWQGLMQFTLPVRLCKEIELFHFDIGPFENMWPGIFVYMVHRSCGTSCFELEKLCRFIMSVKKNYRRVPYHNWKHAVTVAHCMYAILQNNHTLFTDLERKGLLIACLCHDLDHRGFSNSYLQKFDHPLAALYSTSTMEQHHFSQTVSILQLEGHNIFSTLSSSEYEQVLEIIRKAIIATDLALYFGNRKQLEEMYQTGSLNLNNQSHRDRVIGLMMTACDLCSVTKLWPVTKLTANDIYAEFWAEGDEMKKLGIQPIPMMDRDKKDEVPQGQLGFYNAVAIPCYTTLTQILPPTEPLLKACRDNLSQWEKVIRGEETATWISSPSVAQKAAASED

Chain of PDE2 (O00408 whole entry): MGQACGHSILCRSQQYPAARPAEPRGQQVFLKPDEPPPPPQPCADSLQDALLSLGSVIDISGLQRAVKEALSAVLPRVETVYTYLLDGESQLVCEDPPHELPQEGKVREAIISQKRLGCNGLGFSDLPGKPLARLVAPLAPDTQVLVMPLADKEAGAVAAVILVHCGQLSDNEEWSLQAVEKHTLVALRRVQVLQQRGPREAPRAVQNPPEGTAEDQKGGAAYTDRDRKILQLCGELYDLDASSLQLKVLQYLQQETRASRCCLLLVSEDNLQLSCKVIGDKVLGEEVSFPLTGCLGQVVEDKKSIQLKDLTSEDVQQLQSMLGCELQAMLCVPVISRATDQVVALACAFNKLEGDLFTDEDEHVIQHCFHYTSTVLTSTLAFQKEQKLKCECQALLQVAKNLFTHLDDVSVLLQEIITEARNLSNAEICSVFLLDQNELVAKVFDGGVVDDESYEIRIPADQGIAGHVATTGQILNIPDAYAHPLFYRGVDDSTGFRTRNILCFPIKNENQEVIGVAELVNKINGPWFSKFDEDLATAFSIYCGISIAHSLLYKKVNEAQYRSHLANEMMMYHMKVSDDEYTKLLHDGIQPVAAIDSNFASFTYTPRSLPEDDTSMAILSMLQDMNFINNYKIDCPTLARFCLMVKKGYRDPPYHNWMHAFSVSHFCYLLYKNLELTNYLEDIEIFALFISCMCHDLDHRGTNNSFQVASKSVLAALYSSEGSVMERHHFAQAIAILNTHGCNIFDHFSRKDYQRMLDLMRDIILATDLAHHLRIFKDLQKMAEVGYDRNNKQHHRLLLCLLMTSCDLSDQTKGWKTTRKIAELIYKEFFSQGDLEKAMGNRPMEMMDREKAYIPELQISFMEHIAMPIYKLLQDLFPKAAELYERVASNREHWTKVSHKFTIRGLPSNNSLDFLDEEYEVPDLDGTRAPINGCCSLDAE

For `COc1ccc(CNc2c(CO)cnc3c(C4CC4)cc(C#N)cc23)cc1Cl` [7a, 4-[(3-chloro-4-methoxybenzyl)amino]-8-cyclopropyl-3-(hydroxymethyl) quinoline-6-carbonitrile], in the series with PDE8, the “PDEX/PDE5 (PDE8)” value is listed as >10^4. Moreover, the “PDEX/PDE5 (PDE2)” value at PDE2 is >10^4. On PDE5, the “PDEX/PDE5 (PDE5)” value is listed as 1. Further, on PDE4, the IC50 (usually the concentration at which inhibition is half-maximal) was above 10 µM and the “PDEX/PDE5 (PDE4)” value was >10^4. Moreover, on PDE7, the IC50 was above 10 µM and the “PDEX/PDE5 (PDE7)” value is reported as >10^4. The “PDEX/PDE5 (PDE11)” value on PDE11 is >10^4. In addition, the “PDEX/PDE5 (PDE9)” value on PDE9 was >10^4. The “Errors in the 2-day RAWM test” value with APP/PS1 mice was “less than 2 errors”. At PDE3, the half-inhibitory concentration (IC50) was above 10 µM and the “PDEX/PDE5 (PDE3)” value is reported as >10^4. Moreover, the “Effect on LTP in WT slices” value in series [1] was “no effect”. In [2], the “Blood brain barrier penetration” value was “readily crosses the blood brain barrier”. At PDE1, the IC50 is above 10 µM and the “PDEX/PDE5 (PDE1)” value is >10^4. Further, the “PDEX/PDE5 (PDE10)” value at PDE10 is on record as >10^4.

With `COc1ccc(CNc2c(CO)cnc3c(N(C)C)cc(C#N)cc23)cc1Cl` [7b, 4-[(3-chloro-4-methoxybenzyl)amino]-8-(N,N-dimethylamino)-3-(hydroxymethyl) quinoline-6-carbonitrile], the “PDEX/PDE5 (PDE8)” value in the series with PDE8 is given as >10^4. Further, the “PDEX/PDE5 (PDE2)” value on PDE2 is on record as >10^4. On PDE5, the “PDEX/PDE5 (PDE5)” value was 1. Besides, on PDE4, the IC50 was above 10 µM and the “PDEX/PDE5 (PDE4)” value is reported as >10^4. Further, at PDE7, the IC50 was above 10 µM and the “PDEX/PDE5 (PDE7)” value is recorded as >10^4. Also, the “PDEX/PDE5 (PDE11)” value on PDE11 is >10^4. Further, the “PDEX/PDE5 (PDE9)” value on PDE9 is given as >10^4. On PDE3, the 50% inhibitory concentration (IC50) is above 10 µM and the “PDEX/PDE5 (PDE3)” value is >10^4. Moreover, at PDE1, the 50% inhibitory concentration (IC50) is above 10 µM and the “PDEX/PDE5 (PDE1)” value was >10^4. The “PDEX/PDE5 (PDE10)” value on PDE10 is recorded as >10^4.

These data come from article PMC3582828 (European journal of medicinal chemistry, 2012).
